# Bioassay records as filed in PubChem.
# An excerpt weighted towards active compounds, which were near 2.9% of everything screened.
# S100A4 MyoIIA – S100A4-myosin IIA interaction inhibition; AID 652163; P26447; inhibition, % at 10.7 µM; hit rate 0.14% among 360,000; S100A4/TAMRA-MyoIIA peptide fluorescence polarization;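 active = mean inhibition of at least 70% across replicates, with every replicate also reaching that level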
# Target sequence (P26447 whole entry, looked up): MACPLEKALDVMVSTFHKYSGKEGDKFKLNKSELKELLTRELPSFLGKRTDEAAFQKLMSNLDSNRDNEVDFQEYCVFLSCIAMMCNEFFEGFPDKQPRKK
#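 incubation = readout 5 min after mixing, signal stable up to 60 min | system = S100A4 monomer protein | buffer or medium = HEPES pH 7.2 with CaCl2, KCl, NaCl, DTT, Triton | benchmarks = neutral control DMSO, positive control TFP | also added = fluorescent myosin IIA peptide, 5 nM | compound dosing = one concentration per compound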
# DENV2 CPE rescue – inhibitors of DENV2 cytopathic effect | CPE inhibition, % at 9.99 µM | hit rate 1.7% among 350,000 | AID 651640 | DENV2-infected cells, cytopathic effect rescue, plate reader; in the data active = CPE inhibition above about 20%, passing the limit was not always enough; tested in BHK-21 cells;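 also: 0% = median of neutral control wells and 100% = median of positive control wells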
# PGC1a acetyl inh – PGC1a acetylation modulation, inhibitor mode | U2OS PGC1a acetylation, AlphaScreen anti-acetyl-lysine; with virally co-expressed GCN5 acetyltransferase | hit rate 0.17% among 350,000 | AID 651687 | inhibition, % at 15.6 µM;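 active = every replicate shows inhibition of at least 40%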;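 also: 0% = neutral control wells and 100% = positive control wells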
# Statin myotox sup – suppressors of simvastatin-induced myotoxicity in C2C12 myotubes; hit rate 0.78% among 330,000; ATP luminescence, 48 h; scaled: DMSO 0, geranylgeraniol control 100; rescue of ATP level, % at 7.49 µM; AID 602340;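 active = mean ATP rescue above about 67%, or every replicate alone reaching that limit, limit read from the data, passing the limit was not always enough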;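 also: myotubes were challenged with 10 µM simvastatin during compound exposure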
# SIRT5 block – blocks human SIRT5 desuccinylation of peptide; inhibition, % at 15 µM; Purified SirT5, succinyl-peptide AMC, trypsin-coupled fluorescence; AID 652115; Q9NXA8; hit rate 1.1% among 330,000; in the data active = inhibition above about 15%
# Target sequence (Q9NXA8 whole entry, looked up): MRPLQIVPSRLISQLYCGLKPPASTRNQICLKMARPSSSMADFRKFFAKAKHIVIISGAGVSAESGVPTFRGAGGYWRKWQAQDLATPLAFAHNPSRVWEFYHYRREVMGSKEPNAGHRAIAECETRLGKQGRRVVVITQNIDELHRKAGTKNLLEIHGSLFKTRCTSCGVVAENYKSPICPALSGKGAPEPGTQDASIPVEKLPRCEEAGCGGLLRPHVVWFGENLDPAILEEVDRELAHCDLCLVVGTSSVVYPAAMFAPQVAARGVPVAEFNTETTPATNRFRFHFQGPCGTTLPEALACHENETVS
# Starred values were filed as active, the others as inactive; / = not tested or not shown.
SMILES,S100A4 MyoIIA,DENV2 CPE rescue,PGC1a acetyl inh,Statin myotox sup,SIRT5 block
Cc1ccc(S(=O)(=O)Nc2ccc(N(C)C)cc2)cc1,-14.2,-4.2,9.8,7.9,112.0*
CN1C[C@@H]2[C@H](c3ccccc31)[C@@H](CO)N2Cc1ccccc1,-3.8,44.2*,-3.7,29.8,-1.6
C[C@H]1CCCCO[C@@H](CN(C)C(=O)CCC(F)(F)F)[C@@H](C)CN([C@@H](C)CO)C(=O)c2cc(NC(=O)c3ccccc3)ccc2O1,6.8,-9.2,9.0,/,10.2
CCCCNc1oc(-c2cccs2)nc1S(=O)(=O)c1ccccc1,/,/,-6.8,131.2*,/
O=C(N[C@H](Cc1ccccc1)C(=O)NC1CCCCC1)[C@H]1O[C@@H](n2ccc(=O)[nH]c2=O)[C@H](O)[C@@H]1O,1.4,28.5*,/,/,-1.2
Cc1cc(C)c(OCCCCN(C)C)c(Br)c1,-21.8,7.8,/,/,15.3*
C[C@H]1CN([C@@H](C)CO)C(=O)Cc2cc(NC(=O)Nc3ccc4c(c3)OCO4)ccc2O[C@@H]1CN(C)Cc1ccc(-c2ccccc2)cc1,4.9,18.1,3.6,76.4*,0.4
COc1ccccc1C(=O)NNC(=O)Cc1ccccc1,-3.2,7.5,/,-1.5,-1.4
COc1ccc(C(=O)N2CCC(C(=O)Nc3ccc4c(c3)OCCO4)CC2)cc1,/,/,6.6,86.4*,/
O=C(C[C@H]1CC[C@H](NC(=O)NC2CCCCC2)[C@H](CO)O1)NCc1ccc(F)cc1,5.5,3.8,-4.7,-0.8,14.0
C[C@@H]1CN([C@@H](C)CO)S(=O)(=O)c2ccc(C#C[C@@H](C)O)cc2O[C@@H]1CN(C)C(=O)c1ccccc1,0.3,11.8,-10.3,-3.5,6.3
CCS(=O)(=O)N1CC2(CN(Cc3ccc4c(c3)OCO4)[C@H](CO)c3c2c2ccc(OC)cc2n3C)C1,10.0,-3.4,-10.8,/,-6.8
CCCNC(=O)N(C)C[C@@H]1Oc2cc(-c3cccnc3)ccc2S(=O)(=O)N([C@H](C)CO)C[C@@H]1C,5.9,-4.1,-11.5,4.6,-1.3
COc1ccc(Cc2nc(C(=O)Nc3ccc(OC)cc3)cs2)cc1,/,/,-7.9,122.4*,/
O=C(C[C@@H]1C=C[C@H](NC(=O)Nc2ccc(C(F)(F)F)cc2)[C@H](CO)O1)NCc1ccccn1,19.2,6.3,4.5,8.5,3.8
O=S(=O)(c1ccc(=S)[nH]c1)N1CCN(Cc2ccccc2)CC1,-1.4,24.8*,-0.4,11.3,-0.1
Cc1nnc(SCC(=O)N(CC(C)C)c2c(N)n(Cc3ccccc3)c(=O)[nH]c2=O)n1N,-3.4,78.5*,3.0,3.2,2.7
C[C@H]1CN([C@@H](C)CO)C(=O)c2cccc(NC(=O)C3CCOCC3)c2O[C@@H]1CN(C)Cc1ccc2c(c1)OCO2,9.8,-8.4,-3.5,-25.3,0.8
CO[C@H]1CN(C)C(=O)c2ccc(NC(=O)NC(C)C)cc2OC[C@H](C)N(CCC(F)(F)F)C[C@H]1C,-4.7,54.6*,4.6,2.0,5.3
CCCNC(=O)Nc1ccc2c(c1)C(=O)N(C)C[C@H](OC)[C@@H](C)CN(C)[C@H](C)CO2,15.8,-11.8,-2.5,-10.5,-6.4
O=C(Nc1ccc(S(=O)(=O)Nc2ccccn2)cc1)c1cccc(Br)c1,-2.4,-0.2,3.2,-1.6,1.5
CC1(C)CC2CC(C)(CN2C(=O)c2cc(-c3ccccc3O)on2)C1 (centres undefined),-4.0,-6.1,-0.6,-9.7,15.7*
COc1cccc(-c2ccc([C@@H]3[C@H](CO)N4CCCCN(C(=O)c5ccc(F)cc5)C[C@@H]34)cc2)c1,112.9*,41.1*,-0.6,13.0,5.7
CCC(=O)N(C)C[C@@H]1Oc2cc(C#C[C@@H](C)O)ccc2S(=O)(=O)N([C@@H](C)CO)C[C@H]1C,-5.4,-6.6,3.6,10.3,2.6
Cc1ccc(CNC(=O)c2cccc3c2C(=O)c2ccc(N4CCOCC4)cc2S3(=O)=O)cc1,-2.2,31.1*,-17.9,14.9,/
SMILES,S100A4 MyoIIA,DENV2 CPE rescue,PGC1a acetyl inh,Statin myotox sup,SIRT5 block
COc1ccc([Si](C)(C)[C@@H]2[C@@H](CCO)O[C@]3(C(=O)N(Cc4cccc(NC(C)=O)c4)c4ccccc43)[C@H]2C)cc1,30.4,-11.4,-10.6,/,20.6*
COc1ccc(S(=O)(=O)Nc2ccc3c(c2)CC(=O)N([C@@H](C)CO)C[C@H](C)[C@H](CN(C)Cc2ccccc2)O3)cc1,-1.1,2.4,/,53.6,4.5
O=C(CSc1nnc(NC(=O)c2ccccc2F)s1)NC1CCCC1,24.5,5.9,/,5.4,0.3
Cc1ccc(S(=O)(=O)N(C)C[C@H]2OCCCC[C@@H](C)Oc3ccc(NS(=O)(=O)c4ccccc4)cc3C(=O)N([C@@H](C)CO)C[C@@H]2C)cc1,-6.4,5.9,-13.9,7.5,18.8*
CNC[C@@H]1Oc2c(N)cccc2C(=O)N([C@@H](C)CO)C[C@H]1C,3.2,-5.6,6.2,7.0,-1.9
COc1ccc(S(=O)(=O)Nc2ccc3c(c2)C(=O)N([C@H](C)CO)C[C@@H](C)[C@@H](CN(C)C(=O)Nc2ccccc2)O3)cc1,-11.1,-2.5,-10.6,-10.8,0.7
CC(=O)C1=C(C)NC(SCC(N)=O)=C(C#N)C1c1ccco1 (centres undefined),0.7,8.8,-1.2,11.4,0.6
CCCNC(=O)N1C[C@H](C)[C@@H](OC)CN(C)C(=O)c2ccc(NC(=O)CCC)cc2OC[C@@H]1C,24.4,-4.5,-1.2,/,0.3
O=C(C[C@H]1C=C[C@@H](NC(=O)CN2CCOCC2)[C@H](CO)O1)NCCc1ccncc1,12.1,-11.2,-11.4,/,-2.3
C[C@H]([C@H](O)c1ccccc1)N(C)C(=O)CN,13.7,-1.5,3.5,7.6,21.3*
C[C@H](CO)N1C[C@H](C)[C@H](CN(C)C(=O)c2ccccc2)OCCCC[C@H](C)Oc2ccc(NC(=O)Nc3cccc4ccccc34)cc2C1=O,-16.4,1.3,6.6,/,7.1
C[C@@H]1CCCCO[C@H](CN(C)C(=O)C2CCCCC2)[C@@H](C)CN([C@@H](C)CO)C(=O)c2cc(NC(=O)Nc3cccc4ccccc34)ccc2O1,-14.9,26.2*,-10.6,/,1.4
O=C(CN1CCOCC1)N1CCCCN2[C@H](C1)[C@@H](c1ccc(/C=C/c3ccccc3)cc1)[C@@H]2CO,-7.5,6.0,5.2,-9.0,-1.6
COc1cccc(S(=O)(=O)N(C)C[C@H]2OCc3ccccc3-c3c(n(C)c4ccccc34)C(=O)N([C@H](C)CO)C[C@H]2C)c1,1.4,18.1,-5.1,79.8*,11.9
CCOC(=O)C1(C)NC(c2ccc(N(C)C)cc2)C2C(=O)N(c3ccc(OC)cc3)C(=O)C21 (centres undefined),/,/,3.1,115.5*,/
C[C@H](CO)N1C[C@H](C)[C@H](CN(C)CC2CC2)Oc2ccc(NS(=O)(=O)c3ccc(Cl)cc3)cc2C1=O,7.3,-11.3,0.3,20.5,-2.7
CC(C)NC(=O)Nc1ccc2c(c1)C(=O)N([C@@H](C)CO)C[C@@H](C)[C@@H](CN(C)Cc1ccc(Cl)c(Cl)c1)O2,3.9,-2.8,-0.8,6.2,4.9
COc1ccccc1NC(=O)Nc1ccc2c(c1)C(=O)N(C)C[C@@H](OC)[C@H](C)CN(Cc1ccccc1Cl)[C@H](C)CO2,-13.9,28.4*,30.3,7.6,-0.8
COc1ccc(CN(C)C[C@@H]2Oc3ccc(NC(=O)Nc4c(C)noc4C)cc3CC(=O)N([C@H](C)CO)C[C@@H]2C)cc1,-3.7,40.8*,-1.4,/,0.1
CSc1ccccc1NC(=O)c1cc2c(=O)n3ccccc3nc2s1,-1.7,22.3*,/,-2.8,-0.5
COc1ccc(S(=O)(=O)N(C)C[C@@H]2Oc3ccc(NS(=O)(=O)c4ccccc4)cc3C(=O)N([C@H](C)CO)C[C@H]2C)cc1,/,132.8*,1.2,4.7,/
